Test results taken from ChEMBL document CHEMBL4513216, “Probing the Open Global Health Chemical Diversity Library for Multistage-Active Starting Points for Next-Generation Antimalarials” (ACS Infect Dis, 2020).

experiment: Toxicity liver stage against HepG2, at 10uM; assay type: cell-based; design: test concentration 10 uM, cell line HepG2-A16-CD81EGFP; conditions: human, HepG2-A16-CD81EGFP cells; read-out: INHIBITION
Procedure, shortened: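 Uninfected HepG2-A16-CD81EGFP cells, 3 × 10^3 per well, 1536-well, plated on prespotted compound at 10 μM final, parasite-free screening media added to match infected plates; puromycin 10 μM positive, DMSO 0.5% negative; run in parallel with 48 h PbLuc assay at 37 °C, 5% CO2; viability by CellTiter-Glo luminescence, normalized to controls.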

| Compound | cytotoxicity at 10 µM |
| --- | --- |
| Cc1nc(N(C)C)nc2c1COCC21CCN(C(=O)NC(C)C)C1 (stereo not drawn) | -13% |
| Cc1nc(C)n(CC2CCCCN2Cc2cn3ccccc3n2)n1 (stereo not drawn) | -4.47% |
| Cc1ccc([C@@H]2CN(C(=O)c3ccccc3C)C[C@H]2N(C)C)cc1 | -8.29% |
| CN(C)S(=O)(=O)N1CCC(Oc2ccc(C#N)cn2)CC1 | 4.16% |
| Cc1cc(C(N)=O)c(N2C[C@@H](C)[C@@](C)(O)C2)nc1C | -9.14% |
| COc1ccc(C(=O)NCCC(N)=O)c(I)c1 | 9.34% |
| COc1ccc(C(C)NCc2cccs2)cc1Cn1cccn1 (stereo not drawn) | 10.2% |
| COc1ccc(CN2CCO[C@H]3[C@H](OCCN4CCCC4)CC[C@@H]32)cc1 | 0.471% |
| COc1cc(NCc2c(C)noc2C)c(C(=O)N(C)C)cc1OC | 6.85% |
| CN(C)C(=O)N1CCN(CCCc2ccccc2)[C@H]2CS(=O)(=O)C[C@H]21 | -5.18% |
| COCCO[C@@H]1CCN(C(=O)c2occc2C)[C@H]1Cc1cnn(C)c1 | 5.1% |
| O=C(Cn1cnc2cc3c(cc21)OCCCO3)NC1CCCC1 | 3.92% |
| CC(C)(C)c1cc(NC(=O)NCCc2nnc3n2CCC3)c(C#N)s1 | 14.1% |
| O=C(c1ncccc1O)N1CCN(Cc2ccco2)C(CCO)C1 (stereo not drawn) | 3.89% |
| Cn1cc(CCC(=O)N2CCCN(c3ncccc3C#N)CC2)cn1 | 2.88% |
| CN(Cc1ccoc1)C(=O)C1CCN(C(=O)C2CCCC2)CC1 | -7.77% |
| CC(C#N)CSc1ccccc1NCC(=O)NCc1cccs1 (stereo not drawn) | 2.13% |
| COCCn1cnc2ccc(NC(=O)CCCn3cccn3)cc2c1=O | 6.43% |
| O=C1[C@H]2CN(CC3CCOCC3)C[C@H]2CN1Cc1cccc(F)c1 | -118% |
| Cc1cc(C)n(CC2CCCN2CCCc2nc3ccccc3o2)n1 (stereo not drawn) | -10.9% |
| Cc1ccc(F)cc1C(=O)OCC1CCCN1C(N)=O (stereo not drawn) | 5.01% |
| O=S(=O)(C1CC1)N1CCC2(COCc3cnc(-c4cccnc4)nc32)C1 (stereo not drawn) | -115% |

| Compound | cytotoxicity at 10 µM |
| --- | --- |
| CN(C)S(=O)(=O)c1ccc2c(c1)N(Cc1ccccn1)CCC2 | 0.645% |
| CCOc1ccc(NC(=O)Cc2cc(C)[nH]n2)cc1CO | 0.335% |
| COc1ccc(N2CCN(C(=O)[C@@H]3C[C@@H](O)CN3)CC2(C)C)cc1 | 4.95% |
| Cn1c(CNCC2CCCN2c2cccnn2)nc2ccccc21 (stereo not drawn) | -18.2% |
| Cc1cc(C)c(Cn2cncn2)cc1CN1CC[C@H](CO)[C@@H](O)C1 | -5.42% |
| Cc1ccc(CN2CCC(n3cc(C(O)c4ccccc4)nn3)CC2)o1 (stereo not drawn) | 2.11% |
| CC(C)c1nc2cc(NC(=O)Cn3ccccc3=O)ccc2o1 | -17.8% |
| O=C(Cn1ccc2cc(Br)ccc21)NCc1ccc(C(=O)O)cc1 | 9.6% |
| CNC(=O)Cc1ccc(NC(=O)NC(C)C(C)C)cc1 (stereo not drawn) | -4.69% |
| CC(C)c1nnc2n1CCN(C(=O)c1ccc(N(C)C)nn1)C2 | -9.86% |
| CC(C)c1nnc(CNc2nc(-c3cccnc3)nc3c2CCC3)n1C | 8.74% |
| COc1cc(C)ccc1C(=O)N1C[C@@H](CN(C)CCO)[C@@H](CO)C1 | 1% |
| CC(C)(C)n1cc(CNC2CCN(C(=O)c3ccco3)CC2)cn1 | -8.08% |
| CCOC(=O)N1CCC(Nc2cc(CC)nc3c(C)c(C)nn23)CC1 | 11.8% |
| CCC(C(=O)NCCc1ccn(-c2ccccc2)n1)N1CCCC1=O (stereo not drawn) | 6.18% |
| CCc1ccccc1Nc1noc2c1CN(C(=O)c1ccn(C)n1)CC2 | 0.295% |
| Cc1nc(C2CCN(S(=O)(=O)c3ccc4c(c3)CCC4)CC2)n[nH]1 | -1.24% |
| Cn1cccc1C(=O)N1C[C@@H]2C[C@@H](c3nnc(C4CC4)o3)O[C@@H]2C1 | -112% |
| Cc1cccc(CN2CCS(=O)(=O)[C@@H]3CCN(S(C)(=O)=O)CC[C@@H]32)n1 | -3.34% |
| CN(Cc1nnc(-c2ccco2)o1)C(C(N)=O)c1cccc(F)c1 (stereo not drawn) | 16.7% |
| COc1cc(F)c(NC(=O)N(C)CCNC(=O)N(C)C)cc1F | 17.6% |
| N#Cc1ccnc(N2CCC(c3nccn3Cc3cscn3)CC2)c1 | -12.4% |

| Compound | cytotoxicity at 10 µM |
| --- | --- |
| Nc1cc2c(nn1)CCN(C(=O)Cc1ccc3c(c1)CCCC3)C2 | 0.696% |
| Cc1oc(C(=O)O)cc1S(=O)(=O)Nc1cccc(Cl)c1F | -5.99% |
| CC(C)c1noc(C[S+]([O-])CC(=O)Nc2ccc(F)c(F)c2)n1 (stereo not drawn) | -8.82% |
| COCCN(Cc1ccccc1)c1cc(C)ncn1 | 7.41% |
| CCn1cc(C(=O)NCCN2CCCc3ccccc32)c(C)n1 | 4.23% |
| COCCN(Cc1ccoc1)C(=O)c1cccnc1SC | 12.4% |
| CCCN(C(=O)c1cc2c([nH]c1=O)CCCC2=O)C1CCCCC1 | -0.708% |
| CN1CCN(C(=O)COCc2nc(-c3ccncc3)no2)CC1 | 14.6% |
| CCn1c(C)nnc1Sc1nn2cc(C)nc2s1 | -1.99% |
| CN(C)CCOCC1CN(Cc2ccccn2)Cc2nnn(C)c21 (stereo not drawn) | 5.5% |
| CCN(CC)CCC(=O)N1CCc2c(nc(N(C)C)nc2N(C)C)C1 | -14.4% |
| CSCC1CCCN(c2ncnc3oc(C)nc23)C1 (stereo not drawn) | 4.03% |
| COCC(=O)N1C[C@@H](CN2CCCN(C)CC2)[C@@H](CO)C1 | -3.85% |
| Cc1cc(-c2ccc(C(=O)O)cc2)nc(C2CCN(C(C)C)CC2)n1 | -26.3% |
| CNC(=O)Cc1ccc(NC(=O)NC2(c3cccc(F)c3)CC2)cc1 | 5.74% |
| Cc1nc2cc(CNC(=O)C3CC(=O)N(CCN(C)C)C3)ccc2n1C (stereo not drawn) | -4.31% |
| NC(=O)c1ccc(NC(=O)Cn2cc(I)cn2)cc1 | 8.49% |
| COc1ccc(NC(=O)N2CCC3(CC2)NC(=O)CC3C(=O)O)c(C)c1 (stereo not drawn) | -7.34% |
| Cn1ccc(CN2CCCC23CCNCC3)n1 | 4.86% |
| CC(=O)NCc1nc(CCOc2ccc(Cl)cc2)no1 | -145% |
| Cc1cccc(CN2C[C@@H]3CN(C(=O)c4cnccn4)C[C@@H]3C2=O)c1 | 2.43% |
| CCCOC1CCCN(c2nc(CC)nc3c2cnn3C)C1 (stereo not drawn) | -3.29% |

| Compound | cytotoxicity at 10 µM |
| --- | --- |
| CN(C)c1nc2c(c(N3CCC4(CCCNC4=O)C3)n1)CCCC2 (stereo not drawn) | -5.81% |
| Cc1nccn1-c1cncc(C2CCCN2Cc2ccccc2)n1 (stereo not drawn) | -8.52% |
| COCCS(=O)(=O)Cc1csc(NC(C)=O)n1 | -2.93% |
| COCC1CN(Cc2c(C)noc2C)Cc2ccnn2C1 (stereo not drawn) | -89.3% |
| CN(C)c1cc(C2CCCN2C(=O)c2ccc(=O)n(C)c2)ccn1 (stereo not drawn) | -23.9% |
| COCCN1CCN(Cc2c(C)noc2C)Cc2cccnc21 | -70.1% |
| O=C(C1CCCN(Cc2cccc(F)c2)C1)N1CCc2sccc2C1 (stereo not drawn) | -0.23% |
| COCCCNC(=O)N1CCCC(c2nncn2C)C1 (stereo not drawn) | -19.7% |
| CCN1CCN(CC(O)c2ccc(F)cc2)CC1 (stereo not drawn) | -9.41% |
| Cc1ncc2c(n1)CCCC2NC(=O)c1ccccc1C(=O)O (stereo not drawn) | -11.7% |
| CCc1nnc(Nc2cc(C)nc(C3CN(C(=O)C(C)C)CCO3)c2)s1 (stereo not drawn) | 7.25% |
| NC(=O)CC1CCCN(c2cncc(OCc3ccccc3)n2)C1 (stereo not drawn) | 17.7% |
| CS(=O)(=O)CC(=O)N1C[C@@H]2CN(Cc3ccoc3)CCO[C@@H]2C1 | -69.2% |
| Cc1n[nH]c(=O)c2c(NC(=O)CN3CCOC(C)C3)oc(C)c12 (stereo not drawn) | -0.524% |
| COc1ccccc1CN1C(=O)O[C@@H]2CN(S(=O)(=O)N(C)C)C[C@@H]21 | 2.54% |
| Cc1noc(OCc2csc(C)n2)n1 | -2.54% |
| COc1ccccc1CC(=O)NCc1c(C)nc2cc(=O)[nH]n2c1C | -6.8% |
| CN(CCCc1nccn1C)c1nccc(-c2cc(C(=O)O)ccn2)n1 | -4.9% |
| Cc1ccc(C(C)NC(=O)N2CCNC(=O)CC2)cc1F (stereo not drawn) | 18.9% |
| O=C1CC2(CCN(Cc3ccoc3)C2)CN1c1cncnc1 (stereo not drawn) | -69.4% |
| COc1cccc2c1OCC(C(=O)NCCc1nnc(C)s1)C2 (stereo not drawn) | -42.1% |
| O=C(NCc1ccccc1)[C@H]1C[C@H]2CN(S(=O)(=O)C3CC3)C[C@@H]1O2 | 1.59% |

| Compound | cytotoxicity at 10 µM |
| --- | --- |
| CN1CCN(c2ccc3ccc(C(=O)N4CCCCO4)cn23)CC1 | -7.3% |
| CCOc1ncccc1C(=O)N1CCCC1Cn1cc(C)cn1 (stereo not drawn) | 0.787% |
| CC(C)c1nc2c(n1C)CCN(CC(=O)NCc1ccccn1)C2 | -8.52% |
| Cc1csc(C2(NCc3nc(-c4ccco4)no3)CCCC2)n1 | 3.18% |
| CC(SCCC(=O)NC(N)=O)c1ccc(F)cc1F (stereo not drawn) | 0.936% |
| O=C(c1cccnc1O)N1CCC2(CCCO2)CC1 | 7.28% |
| CCCn1cc(C(=O)N2CCOC(c3nc(-c4cccs4)no3)C2)cn1 (stereo not drawn) | -4.22% |
| O=C(NCCc1cccs1)[C@]12COC[C@H]1CN(c1ncccn1)C2 | -109% |
| Cc1nn(COc2cccc(F)c2)c(C)c1NC(=O)C1CC1 | 5.62% |
| Cc1nnc([C@@H]2C[C@H]3CN(C(=O)C4CC4)C[C@H]3O2)[nH]1 | 19.8% |
| CN1CC(=O)N(c2ccccc2)CC12CCN(C(=O)c1cnccn1)C2 (stereo not drawn) | 9.91% |
| COc1ccc(OC)c(-n2cnnc2CCN)c1 | 9.83% |
| CN1C(=O)C2(CCN(CC3CC3)CC2)c2ccccc21 | 3.16% |
| COCc1noc(-c2ccc(N3CCCC3c3ccc(F)cc3)nc2)n1 (stereo not drawn) | 5.79% |
| CCN(CC)C(=O)c1ccn(COc2c(Cl)cccc2Cl)n1 | 11.6% |
| CN1[C@H](Cn2cncn2)C[C@@H]2CN(Cc3cccc(C#N)c3)CC[C@@H]21 | -9.78% |
| C=c1cc(C)oc1=C1NC(c2c(C)ncc3c2CCNC3)=NO1 | -0.132% |
| O=C(CCNCc1cccc(O)c1)N1CCc2sccc2C1 | 16% |
| Cc1noc2nc(C3CC3)c(Cl)c(C(=O)O)c12 | -1.25% |
| Cc1ccc(S(=O)(=O)NCc2[nH]ncc2Br)cc1F | 12.6% |
